Test results published in ChEMBL document CHEMBL5058577, “EUbOPEN Chemogenomics Library 2 (Multiplex)” (2022).

Test system: HEK-293T
Assay: Multiplex assay against HEK293T
Type: toxicity, cell-based
Conditions: human
In short: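 At seeding, live cells were stained with Hoechst33342, BioTracker Green Microtubule Cytoskeleton Dye, MitoTracker Red and Annexin V Alexa Fluor 680. After compound addition they were imaged on a CQ1 microscope at 37°C and 5% CO2, and CellPathfinder machine-learning gating sorted them into Hoechst high-intensity objects or normal cells, with normal cells further split into healthy, pyknosed or fragmented nuclei and pyknosed cells into mitotic or apoptotic. Tubulin, mitochondrial-mass and membrane-permeability phenotypes are given as per cents of cells with healthy nuclei.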

[1] = 12 h, 1 µM, compound concentration 1 uM, replicate 1
[2] = 12 h, 1 µM, compound concentration 1 uM, replicate 2
[3] = 12 h, 10 µM, compound concentration 10 uM, replicate 1
[4] = 12 h, 10 µM, compound concentration 10 uM, replicate 2
[5] = 24 h, 1 µM, compound concentration 1 uM, replicate 1
[6] = 24 h, 1 µM, compound concentration 1 uM, replicate 2
[7] = 24 h, 10 µM, compound concentration 10 uM, replicate 1
[8] = 24 h, 10 µM, compound concentration 10 uM, replicate 2
[9] = 48 h, 1 µM, compound concentration 1 uM, replicate 1
[10] = 48 h, 1 µM, compound concentration 1 uM, replicate 2
[11] = 48 h, 10 µM, compound concentration 10 uM, replicate 1
[12] = 48 h, 10 µM, compound concentration 10 uM, replicate 2

SMILES: NCCc1cn(S(=O)(=O)c2c(Cl)nc3sccn23)c2ccccc12.O=C(O)C(=O)O
- Population Apoptotic (%) [1]: 37%
- Population Fragmented Nuclei (%) [1]: 5%
- Population Healthy Nuclei (%) [1]: 83%
- Population Hoechst High Intensity Objects (%) [1]: 7%
- Population Membrane Permeable-Phenotype (%) [1]: 0%
- Population Mitochondria Different-Phenotype (%) [1]: 53%
- Population Mitotic Cells (%) [1]: 62%
- Population Normal (%) [1]: 92%
- Population Pyknosed Nuclei (%) [1]: 11%
- Population Tubulin-Different-Phenotype (%) [1]: 40%
- Total Cell Count [1]: 446
- Population Apoptotic (%) [2]: 52%
- Population Fragmented Nuclei (%) [2]: 8%
- Population Healthy Nuclei (%) [2]: 78%
- Population Hoechst High Intensity Objects (%) [2]: 8%
- Population Mitochondria Different-Phenotype (%) [2]: 66%
- Population Mitotic Cells (%) [2]: 47%
- Population Normal (%) [2]: 91%
- Population Pyknosed Nuclei (%) [2]: 13%
- Population Tubulin-Different-Phenotype (%) [2]: 34%
- Total Cell Count [2]: 316
- Population Apoptotic (%) [3]: 63%
- Population Fragmented Nuclei (%) [3]: 8%
- Population Healthy Nuclei (%) [3]: 49%
- Population Hoechst High Intensity Objects (%) [3]: 22%
- Population Membrane Permeable-Phenotype (%) [3]: 0%
- Population Mitochondria Different-Phenotype (%) [3]: 96%
- Population Mitotic Cells (%) [3]: 36%
- Population Normal (%) [3]: 77%
- Population Pyknosed Nuclei (%) [3]: 42%
- Population Tubulin-Different-Phenotype (%) [3]: 88%
- Total Cell Count [3]: 292
- Population Apoptotic (%) [4]: 64%
- Population Healthy Nuclei (%) [4]: 67%
- Population Hoechst High Intensity Objects (%) [4]: 25%
- Population Mitochondria Different-Phenotype (%) [4]: 97%
- Population Mitotic Cells (%) [4]: 35%
- Population Normal (%) [4]: 74%
- Population Pyknosed Nuclei (%) [4]: 23%
- Population Tubulin-Different-Phenotype (%) [4]: 82%
- Total Cell Count [4]: 209
- Population Apoptotic (%) [5]: 33%
- Population Fragmented Nuclei (%) [5]: 9%
- Population Healthy Nuclei (%) [5]: 79%
- Population Hoechst High Intensity Objects (%) [5]: 6%
- Population Membrane Permeable-Phenotype (%) [5]: 1%
- Population Mitochondria Different-Phenotype (%) [5]: 28%
- Population Mitotic Cells (%) [5]: 66%
- Population Normal (%) [5]: 93%
- Population Pyknosed Nuclei (%) [5]: 11%
- Population Tubulin-Different-Phenotype (%) [5]: 26%
- Total Cell Count [5]: 585
- Population Apoptotic (%) [6]: 41%
- Population Fragmented Nuclei (%) [6]: 12%
- Population Healthy Nuclei (%) [6]: 78%
- Population Hoechst High Intensity Objects (%) [6]: 4%
- Population Mitochondria Different-Phenotype (%) [6]: 46%
- Population Mitotic Cells (%) [6]: 58%
- Population Normal (%) [6]: 95%
- Population Pyknosed Nuclei (%) [6]: 8%
- Population Tubulin-Different-Phenotype (%) [6]: 19%
- Total Cell Count [6]: 438
- Population Apoptotic (%) [7]: 74%
- Population Fragmented Nuclei (%) [7]: 14%
- Population Healthy Nuclei (%) [7]: 37%
- Population Hoechst High Intensity Objects (%) [7]: 34%
- Population Membrane Permeable-Phenotype (%) [7]: 2%
- Population Mitochondria Different-Phenotype (%) [7]: 83%
- Population Mitotic Cells (%) [7]: 25%
- Population Normal (%) [7]: 65%
- Population Pyknosed Nuclei (%) [7]: 48%
- Population Tubulin-Different-Phenotype (%) [7]: 44%
- Total Cell Count [7]: 310
- Population Apoptotic (%) [8]: 75%
- Population Healthy Nuclei (%) [8]: 62%
- Population Mitochondria Different-Phenotype (%) [8]: 95%
- Population Mitotic Cells (%) [8]: 24%
- Population Pyknosed Nuclei (%) [8]: 22%
- Population Tubulin-Different-Phenotype (%) [8]: 76%
- Total Cell Count [8]: 195
- Population Apoptotic (%) [9]: 23%
- Population Fragmented Nuclei (%) [9]: 16%
- Population Healthy Nuclei (%) [9]: 77%
- Population Hoechst High Intensity Objects (%) [9]: 3%
- Population Membrane Permeable-Phenotype (%) [9]: 0%
- Population Mitochondria Different-Phenotype (%) [9]: 22%
- Population Mitotic Cells (%) [9]: 76%
- Population Normal (%) [9]: 96%
- Population Pyknosed Nuclei (%) [9]: 6%
- Population Tubulin-Different-Phenotype (%) [9]: 19%
- Total Cell Count [9]: 972
- Population Apoptotic (%) [10]: 47%
- Population Fragmented Nuclei (%) [10]: 12%
- Population Healthy Nuclei (%) [10]: 82%
- Population Hoechst High Intensity Objects (%) [10]: 5%
- Population Membrane Permeable-Phenotype (%) [10]: 1%
- Population Mitochondria Different-Phenotype (%) [10]: 23%
- Population Mitotic Cells (%) [10]: 52%
- Population Normal (%) [10]: 94%
- Population Pyknosed Nuclei (%) [10]: 5%
- Population Tubulin-Different-Phenotype (%) [10]: 14%
- Total Cell Count [10]: 678
- Population Apoptotic (%) [11]: 53%
- Population Fragmented Nuclei (%) [11]: 27%
- Population Healthy Nuclei (%) [11]: 24%
- Population Hoechst High Intensity Objects (%) [11]: 62%
- Population Membrane Permeable-Phenotype (%) [11]: 11%
- Population Mitochondria Different-Phenotype (%) [11]: 74%
- Population Mitotic Cells (%) [11]: 46%
- Population Normal (%) [11]: 37%
- Population Pyknosed Nuclei (%) [11]: 47%
- Population Tubulin-Different-Phenotype (%) [11]: 55%
- Total Cell Count [11]: 294
- Population Apoptotic (%) [12]: 78%
- Population Fragmented Nuclei (%) [12]: 19%
- Population Healthy Nuclei (%) [12]: 47%
- Population Hoechst High Intensity Objects (%) [12]: 47%
- Population Membrane Permeable-Phenotype (%) [12]: 1%
- Population Mitochondria Different-Phenotype (%) [12]: 75%
- Population Mitotic Cells (%) [12]: 21%
- Population Normal (%) [12]: 52%
- Population Pyknosed Nuclei (%) [12]: 33%
- Population Tubulin-Different-Phenotype (%) [12]: 52%
- Total Cell Count [12]: 212
